The values that follow come from ChEMBL document CHEMBL2396524, “Design, synthesis and biological evaluation of enzymatically cleavable NSAIDs prodrugs derived from self-immolative dendritic scaffolds for the treatment of inflammatory diseases” (Bioorg Med Chem, 2013).

The nature of data set [1]: Chemical stability of the compound in phosphate buffer at pH 8 assessed as compound remaining at 0.1 uM after 48 hrs by RP-HPLC analysis. The class given is physicochemical. Particulars: read-out: Stability. A digest of the protocol: (§1)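 Conjugates at 0.1 µM were incubated at 37 °C in 20 mM phosphate buffer at pH 2.0, 7.0 or 8.0. Intact conjugate was measured by RP-HPLC: RP18 column, methanol/0.05 mol/l KH2PO4 pH 3.0 (60:40), 1.0 ml/min, UV 256 nm, 25 °C. Results are % remaining, mean ± SD.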

Data set [2] is described as follows: Chemical stability of the compound in phosphate buffer at pH 8 assessed as compound remaining at 0.1 uM after 240 hrs by RP-HPLC analysis. The format is physicochemical. As to conditions: read-out: Stability. The method, boiled down:
as §1

Data set [3] concerns Mus musculus. The data set is described as follows: Antiinflammatory activity in Kunming mouse assessed as inhibition of xylene-induced auricle tumefaction at 25 uM/kg, tid qd for 5 days relative to control. The class given is functional. The method, boiled down: (§2)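 Male Kunming mice (18–22 g), 10 per group, with 0.9% NaCl as the blank group. Dosing was once daily for 5 days (table footnote); the methods say t.i.d. Drug was given at molar equivalence to naproxen. 1 h after the last dose, a 7 mm xylene-soaked filter was held on the right ear for 30 s. Mice were killed 30 min later and 7 mm ear discs punched. Inhibition % = (1 − a/b)×100.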

The nature of data set [4]: Chemical stability of the compound in phosphate buffer at pH 7 assessed as compound remaining at 0.1 uM after 240 hrs by RP-HPLC analysis. The class given is physicochemical. As to conditions: read-out: Stability. A digest of the protocol: as §1
The test system of data set [5] is HEK293. Kind of data set: Cytotoxicity against HEK293 cells assessed as cell viability at 2 to 32 ug/ml after 24 hrs by MTT assay. As to conditions: human, hek293, 24 h. The class given is cell-based. The method, boiled down: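 HEK293 cells were seeded at 2500/well and grown 24 h before compound exposure. The figure legend gives 24 h exposure; the methods give 48 h. MTT (5 mg/ml) was then added for 2.5 h at 37 °C. Formazan was dissolved in DMSO and read at 570 nm. Viability is % of control cells, mean ± SD, n = 3.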
In general terms: Tetrazolium assays rely on reduction of a dye to a coloured formazan, in cell work by metabolically active cells.

Data set [6] can be described thus: Chemical stability of the compound in phosphate buffer at pH 2 assessed as compound remaining at 0.1 uM after 240 hrs by RP-HPLC analysis. The format is physicochemical. As to conditions: read-out: Stability. The method, boiled down:
as §1

Data set [7] in a line: Chemical stability of the compound in phosphate buffer at pH 7 assessed as compound remaining at 0.1 uM after 48 hrs by RP-HPLC analysis. The format is physicochemical. As to conditions: read-out: Stability. A digest of the protocol: as §1
The subject of data set [8] is Mus musculus. The data set is described as follows: Gastrointestinal toxicity in Kunming mouse assessed as ulcer index at 200 mg/kg, po after 4 hrs. The class given is organism-based. The arrangement: dose 200 mg/kg, route oral. Particulars: in vivo. The method, boiled down:
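Kunming mice of either sex (18–22 g), 10 per group, were fasted 24 h. A 200 mg/kg oral dose was given as a suspension in 1% methylcellulose, and mice were killed after 4 h. Stomachs were fixed 30 min in 10% formaldehyde, opened along the greater curvature and lesion lengths measured under magnification. UI = summed lesion length (mm) per group divided by 10 animals.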

Data set [9] can be described thus: Chemical stability of the compound in phosphate buffer at pH 2 assessed as compound remaining at 0.1 uM after 48 hrs by RP-HPLC analysis. As to conditions: read-out: Stability. The format is physicochemical. A digest of the protocol: as §1
Data set [10] concerns Mus musculus. The data set is described as follows: Antiinflammatory activity in Kunming mouse assessed as inhibition of xylene-induced auricle tumefaction at 22.2 uM/kg, tid qd for 5 days relative to control. The class given is functional. A digest of the protocol:
as §2

In the case of `COc1ccc2cc(C(C)C(=O)OCCN(CCOC(=O)C(C)c3ccc4cc(OC)ccc4c3)CCC(=O)OCCN(CCOC(=O)CCN(CCOC(=O)C(C)c3ccc4cc(OC)ccc4c3)CCOC(=O)C(C)c3ccc4cc(OC)ccc4c3)CCC(=O)OCCN(CCOC(=O)CCN(CCOC(=O)CCN(CCOC(=O)C(C)c3ccc4cc(OC)ccc4c3)CCOC(=O)C(C)c3ccc4cc(OC)ccc4c3)CCOC(=O)CCN(CCOC(=O)C(C)c3ccc4cc(OC)ccc4c3)CCOC(=O)C(C)c3ccc4cc(OC)ccc4c3)CCC(=O)OCc3ccccc3)ccc2c1` (centres undefined), the remaining at 48 h, 0.1 µM in data set [1] was determined as 97.3%; in [7], 96.2%; in data set [9] it was 95.7%. Moreover, the remaining at 240 h, 0.1 µM was found to be 79.4% in data set [2], 95.9% in data set [4] and 72.3% in data set [6]. For the same molecule, in data set [3], the “inhibition (INH)” value worked out at 39.62%. Moreover, the Activity entry in data set [5] was “Non-toxic”. For the same molecule, the UI in data set [8] is given as 6.93.

On to `COc1ccc2cc(C(C)C(=O)OCC(COC(=O)C(C)c3ccc4cc(OC)ccc4c3)(COC(=O)C(C)c3ccc4cc(OC)ccc4c3)NC(=O)CCC(=O)OCC(COC(=O)CCC(=O)NC(COC(=O)C(C)c3ccc4cc(OC)ccc4c3)(COC(=O)C(C)c3ccc4cc(OC)ccc4c3)COC(=O)C(C)c3ccc4cc(OC)ccc4c3)(COC(=O)CCC(=O)NC(COC(=O)C(C)c3ccc4cc(OC)ccc4c3)(COC(=O)C(C)c3ccc4cc(OC)ccc4c3)COC(=O)C(C)c3ccc4cc(OC)ccc4c3)NC(=O)OCc3ccccc3)ccc2c1` (centres undefined), for which the figures for the remaining at 48 h, 0.1 µM in data set [1], in [7] and in [9] were 94.5%, 99.1% and 97.2%, respectively. The remaining at 240 h, 0.1 µM is 79.4% in [2], 98.4% in [4] and 89.9% in data set [6]. The Activity entry in data set [5] was “Non-toxic”. For the same molecule, in data set [10], the “inhibition (INH)” value was found to be 49.64%. Further, in data set [8], the UI worked out at 5.94.

In the case of `COc1ccc2cc(C(C)C(=O)NCCCCC(NC(=O)C(C)c3ccc4cc(OC)ccc4c3)C(=O)NCCCCC(NC(=O)C(CCCCNC(=O)C(C)c3ccc4cc(OC)ccc4c3)NC(=O)C(C)c3ccc4cc(OC)ccc4c3)C(=O)NCCCCC(NC(=O)C(CCCCNC(=O)C(CCCCNC(=O)C(C)c3ccc4cc(OC)ccc4c3)NC(=O)C(C)c3ccc4cc(OC)ccc4c3)NC(=O)C(CCCCNC(=O)C(C)c3ccc4cc(OC)ccc4c3)NC(=O)C(C)c3ccc4cc(OC)ccc4c3)C(=O)OCc3ccccc3)ccc2c1` (centres undefined), the remaining at 48 h, 0.1 µM amounted to 91.2% in data set [1], 97.6% in data set [7] and 97.1% in data set [9]. Moreover, the remaining at 240 h, 0.1 µM is 89.4% in data set [2], 96.1% in data set [4] and 93.1% in [6]. The “inhibition (INH)” value in [3] came out at 48.18%. The Activity entry in data set [5] is given as “Non-toxic”. Further, the UI in [8] is reported as 6.21.

As to `COc1ccc2cc([C@H](C)C(=O)O)ccc2c1` [NAPROXEN], the Activity entry in data set [5] is on record as “Non-toxic”. Besides, the UI in [8] stood at 8.26.
